The subject of experiment [1] is Citrobacter koseri. In words: In vitro minimal inhibitory concentration in brain-heart infusion broth in presence of hog liver esterase(1:1.5) in Citrobacter diversus 031. Format: functional. Summed up:
(§1)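 Two-fold serial broth dilution in brain-heart infusion broth. POM ester prodrugs were incubated with hog liver esterase (1:1.5) in the broth so the ester is converted in situ to the free acid. The MIC is the lowest concentration that inhibits growth.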

Experiment [2] in a line: In vitro minimal inhibitory concentration (MIC) in brain-heart infusion broth in the presence of hog liver esterase(1:1.5) in Serr. marc. 095. The class given is functional. The settings on record: Serratia marcescens. The gist of the method: as §1
The test system of experiment [3] is Klebsiella pneumoniae. In words: In vitro minimal inhibitory concentration in brain-heart infusion broth in the presence of hog liver esterase(1:1.5) in Klebsiella pneumoniae 079. Format: functional. Summed up:
as §1

The subject of experiment [4] is Escherichia coli. In words: In vitro minimal inhibitory concentration (MIC) in brain-heart infusion broth in the presence of hog liver esterase(1:1.5) in Escherichia coli 266. Format: functional. The gist of the method:
as §1

Experiment [5] relates to Pseudomonas aeruginosa. In words: In vitro minimal inhibitory concentration (MIC) in brain-heart infusion broth in the presence of hog liver esterase(1:1.5) in Pseudomonas aeruginosa 104. Format: functional. The gist of the method: as §1
Experiment [6] has as its system Staphylococcus aureus. In words: In vitro minimal inhibitory concentration (MIC) in brain-heart infusion broth in the presence of hog liver esterase(1:1.5) in Staphylococcus aureus 005. The class given is functional. The gist of the method: as §1
Experiment [7] deals with Enterobacter cloacae. In words: In vitro minimal inhibitory concentration (MIC) in brain-heart infusion broth in the presence of hog liver esterase(1:1.5) in […] 009. The class given is functional. The gist of the method: as §1
Experiment [8] has as its system Staphylococcus aureus. In words: In vitro minimal inhibitory concentration (MIC) in brain-heart infusion broth in the presence of hog liver esterase(1:1.5) in Staphylococcus aureus 400. Format: functional. The gist of the method:
as §1

For experiment [9], the system named is Escherichia coli. In words: In vitro minimal inhibitory concentration (MIC) in brain-heart infusion broth in the presence of hog liver esterase(1:1.5) in Escherichia coli 129. Format: functional. The gist of the method:
as §1

Experiment [10] concerns Morganella morganii. In words: In vitro minimal inhibitory concentration (MIC) in brain-heart infusion broth in the presence of hog liver esterase(1:1.5) in Morganella morganii 001. The class given is functional. The gist of the method:
as §1

Experiment [11] relates to Klebsiella pneumoniae. In words: In vitro minimal inhibitory concentration in brain-heart infusion broth in presence of hog liver esterase(1:1.5) in Klebsiella pneumoniae 079. The class given is functional. The gist of the method: as §1
In experiment [12] the test system is Citrobacter koseri. In words: In vitro minimal inhibitory concentration (MIC) in brain-heart infusion broth in the presence of hog liver esterase(1:1.5) in Citrobacter diversus 031. Format: functional. The gist of the method: as §1
Experiment [13] has as its system Streptococcus pyogenes. In words: In vitro minimal inhibitory concentration (MIC) in brain-heart infusion broth in the presence of hog liver esterase(1:1.5) in Streptococcus pyogenes 203. The class given is functional. Summed up: as §1
Experiment [14] deals with Haemophilus influenzae. In words: In vitro minimal inhibitory concentration (MIC) in brain-heart infusion broth in the presence of hog liver esterase(1:1.5) in Haemophilus influenzae 012.
Experiment [15] has as its system Klebsiella pneumoniae. In words: In vitro minimal inhibitory concentration (MIC) in brain-heart infusion broth in the presence of hog liver esterase(1:1.5) in Klebsiella pneumoniae 009. Format: functional. The gist of the method: as §1
The test system of experiment [16] is Enterobacter cloacae. In words: In vitro minimal inhibitory concentration in brain-heart infusion broth in the presence of hog liver esterase(1:1.5) in […] 009. Format: functional. The gist of the method:
as §1

As to `CC(=O)OC1[C@H](C)C(C(=O)OCOC(=O)C(C)(C)C)N2C(=O)[C@H](NC(=O)COc3ccccc3)[C@@H]12` (stereo partly drawn), the MIC in [1], in [2], in [3], in [4], in [5] and in experiment [6] was above 200 µg/mL each time. Further, the MIC in experiment [7], in [8], in experiment [9] and in experiment [10] was above 200 µg/mL each time.
`CCN1CCN(C(=O)N[C@@H](C(=O)N[C@@H]2C(=O)N3[C@@H]2C(O)[C@H](C)[C@@H]3C(=O)OCOC(=O)C(C)(C)C)c2ccccc2)C(=O)C1=O` (stereo partly drawn): the MIC stood at 12.5 µg/mL in experiment [1]; 25 µg/mL in [2]; 12.5 µg/mL in experiment [3]; 6.25 µg/mL in experiment [4]; 200 µg/mL in [5]; 25 µg/mL in [6]. The MIC in [7] was 12.5 µg/mL; in experiment [8] it was above 200 µg/mL; in [9], above 200 µg/mL; in [10], below 0.39 µg/mL.
For `C[C@H]1C(O)[C@@H]2[C@H](NC(=O)COc3ccccc3)C(=O)N2[C@H]1C(=O)OCOC(=O)C(C)(C)C` (stereo partly drawn), the MIC was above 200 µg/mL in experiment [2]; above 200 µg/mL in [11]; above 200 µg/mL in [4]; above 200 µg/mL in experiment [12]; above 200 µg/mL in experiment [5]; 25 µg/mL in [6]. Further, the MIC is above 200 µg/mL in experiment [7], 50 µg/mL in experiment [8], above 200 µg/mL in experiment [9] and above 200 µg/mL in experiment [10].
Regarding `CC1=C(C(=O)OCOC(=O)C(C)(C)C)N2C(=O)[C@H]([C@@H](C)O)[C@H]2C1O` (stereo partly drawn), the MIC is 0.78 µg/mL in [13]; 6.25 µg/mL in [14]; 6.25 µg/mL in [15]; 6.25 µg/mL in experiment [4]; 100 µg/mL in experiment [5]; 3.12 µg/mL in experiment [6]. The MIC in experiment [7] is 12.5 µg/mL; in experiment [8], 1.56 µg/mL; in experiment [9] it was 6.25 µg/mL; in experiment [10] it was 50 µg/mL.
On to `N[C@@H](C(=O)N[C@@H]1C(=O)N2C(C(=O)O)=C(Cl)CS[C@H]12)c1ccccc1` [CEFACLOR ANHYDROUS], for which the MIC in [13] is 0.05 µg/mL; in experiment [14], 3.12 µg/mL; in experiment [15], 1.56 µg/mL; in experiment [4] it was 3.12 µg/mL; in [5], above 200 µg/mL; in experiment [6], 1.56 µg/mL. Also, the MIC in [7] is above 200 µg/mL; in [8] it was 3.12 µg/mL; in experiment [9] it was 50 µg/mL; in experiment [10], above 200 µg/mL.
Regarding `C[C@@H](O)[C@H]1C(=O)N2C(C(=O)O)=C(SCCN)C[C@H]12` [THIENAMYCIN], the MIC is below 0.025 µg/mL in experiment [13]; 0.78 µg/mL in [14]; 0.2 µg/mL in [15]; 0.1 µg/mL in experiment [4]; 3.12 µg/mL in experiment [5]; below 0.025 µg/mL in [6]. Also, the MIC in experiment [7] was 0.39 µg/mL; in [8] it was below 0.025 µg/mL; in experiment [9] it was 0.39 µg/mL; in experiment [10], 6.25 µg/mL.
For the molecule `CC1(C)S[C@@H]2[C@H](NC(=O)COc3ccccc3)C(=O)N2[C@H]1C(=O)O` [PENICILLIN V], the MIC is above 200 µg/mL in [2]; below 0.025 µg/mL in [13]; above 200 µg/mL in experiment [16]; 6.25 µg/mL in [14]; above 200 µg/mL in [3]; above 200 µg/mL in experiment [15]. Besides, the MIC was 100 µg/mL in experiment [4]; above 200 µg/mL in experiment [12]; above 200 µg/mL in [5]; below 0.025 µg/mL in experiment [6]; 50 µg/mL in [8]; above 200 µg/mL in experiment [9]. In addition, the MIC in [10] was above 200 µg/mL.
With `C[C@H]1C(=O)[C@@H]2[C@H](NC(=O)OCc3ccccc3)C(=O)N2[C@H]1C(=O)OCOC(=O)C(C)(C)C`, the MIC is above 200 µg/mL in [2]; above 200 µg/mL in [11]; above 200 µg/mL in experiment [4]; above 200 µg/mL in experiment [12]; above 200 µg/mL in [5]; 100 µg/mL in [6]. Moreover, the MIC in experiment [7], in [8], in experiment [9] and in [10] was above 200 µg/mL in each case.

Source of the values: ChEMBL document CHEMBL1124946, “Cephalosporins to carbapenems: 1-oxygenated carbapenems and carbapenams” (1990).
